First the molecules themselves.
B1: tRNA (parent)
chain: GUUCCGUUGGCGUAAUGGUAACGCGUCUCCCUCCUAAGGAGAAGACUGCGGGUUCGAGUCCCGUACGGAACG

83 variants from the RNAGym collection of RNA variant scans (doi:10.1038/s41586-018-0170-7) can be followed below.

The variants in this series derive from B1. Put plainly: yeast fitness, log relative to wild type (ln ratio); higher = fitter; tRNA-Arg(CCU), competitive growth, 37 C, 1 M NaCl. In short, it runs like this: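 Genotype fitness is expressed as the natural log of its generations over those of the wild type. Each pool of the tRNA-Arg(CCU) variant library, carried on a HIS3 centromeric plasmid in BY4742 lacking the chromosomal gene, came from one of two independent transformations and grew 4 generations in SC-HIS at 30 °C before ~6.5 generations (~26.5 h) in SC-HIS 1M NaCl at 37 °C. Generation numbers used OD-scaled log2 output/input frequencies from 125 bp paired-end Illumina sequencing, combined across replicates by inverse-variance weighting.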
Take G1A A43C C46U C66U A70U: the “yeast fitness (ln)” value is -0.124. Consider G1A C27U A69G A70G, for which the “yeast fitness (ln)” value was -0.215. In the case of G1A C27U A69G A70U, the “yeast fitness (ln)” value was -0.216. On to G1A C66U C71U, for which the “yeast fitness (ln)” value was -0.105. Consider G1A A43C C66U A70G, for which the “yeast fitness (ln)” value is -0.236. Regarding G1A A43C C66U A70U, the “yeast fitness (ln)” value was -0.21. As to G1A C27U C46U A69G A70G C71U, the “yeast fitness (ln)” value was -0.16. For the variant G1A C27U A69G A70U C71U, the “yeast fitness (ln)” value is -0.421. For G1A C46U C71U, the “yeast fitness (ln)” value was -0.01.

For the variant G1A C27U A69G C71U, the “yeast fitness (ln)” value is -0.0706. G1A G6A C27U A43C C46U A69G A70U C71U: the “yeast fitness (ln)” value was -0.399. Consider G1A C66A A70U, for which the “yeast fitness (ln)” value is -0.0714. Take G1A C66A A70G: the “yeast fitness (ln)” value was -0.0993. Regarding G1A C27U C46U C66U A70G, the “yeast fitness (ln)” value was -0.157. Take G1A C27U C46U C66U A70U: the “yeast fitness (ln)” value is -0.154.

For the variant G1A A43C C66U A69G A70U C71U, the “yeast fitness (ln)” value was -0.338.

As to G1A G6A A69G C71U, the “yeast fitness (ln)” value is -0.146.

G1A C27U A43C C66U A69G A70G C71U: the “yeast fitness (ln)” value was -0.371. The figure for G1A C27U A43C C46U C66U C71U is -0.219; for G1A C46U C66U A70G C71U it is -0.493.

Take G1A C27U A43C C46U C66A A70G: the “yeast fitness (ln)” value was -0.248. Consider G1A C27U A43C C46U C66A A70U, for which the “yeast fitness (ln)” value was -0.155. G1A C27U A43C C66U C71U: the “yeast fitness (ln)” value is -0.437. G1A C46U C66U A69G C71U: the “yeast fitness (ln)” value is -0.763. Turning to G1A A69G, the “yeast fitness (ln)” value is -0.141. As to G1A C27U A43C, the “yeast fitness (ln)” value is -0.163. On to G1A G6A C27U A43C A70U, for which the “yeast fitness (ln)” value is -0.3.

In the case of G1A G6A C27U A43C A70G, the “yeast fitness (ln)” value was -0.21. As to G1A C46U C66A C71U, the “yeast fitness (ln)” value is -0.243. In the case of G1A G6A A70U, the “yeast fitness (ln)” value was -0.0929. Regarding G1A G6A A70G, the “yeast fitness (ln)” value is -0.156. G1A G6A A43C C66U C71U: the “yeast fitness (ln)” value was -0.144. Consider G1A G6A A43C C46U C66A A70U, for which the “yeast fitness (ln)” value is -0.143.

For G1A C27U C66U A69G C71U, the “yeast fitness (ln)” value was -0.285. As for G1A A43C C46U A69G C71U, the “yeast fitness (ln)” value was -0.0151. The figure for G1A C27U C66U C71U is -0.322. With G1A G6A A43C C46U A69G C71U, the “yeast fitness (ln)” value was -0.194.

On to G1A C27U A43C C46U A70G, for which the “yeast fitness (ln)” value is -0.147. G1A C27U A43C C46U A70U: the “yeast fitness (ln)” value was -0.203. Take G1A C27U C46U C66A A69G A70U C71U: the “yeast fitness (ln)” value is -0.411. As for G1A C46U C66U A70U C71U, the “yeast fitness (ln)” value was -0.214. As for G1A G6A C27U A43C A70G C71U, the “yeast fitness (ln)” value was -0.351. The figure for G1A A43C C66U A70G C71U is -0.235; for G1A A69G A70G C71U it is -0.0385; for G1A G6A C27U A43C C46U A69G A70U it is -0.259. For the variant G1A G6A C27U A43C C46U A69G A70G, the “yeast fitness (ln)” value was -0.265. As for G1A G6A, the “yeast fitness (ln)” value is -0.0503. As to G1A G6A A70U C71U, the “yeast fitness (ln)” value is -0.153.

G1A C27U A43C C46U C66U A70U C71U: the “yeast fitness (ln)” value was -0.469. The figure for G1A A69G A70U C71U is -0.44. Take G1A A43C A70U C71U: the “yeast fitness (ln)” value was -0.32.

In the case of G1A G6A A43C C46U, the “yeast fitness (ln)” value is -0.0957. G1A C27U A43C C66U A70G: the “yeast fitness (ln)” value is -0.333. As to G1A C27U A43C C66U A70U, the “yeast fitness (ln)” value is -0.201. For the variant G1A A43C C46U C66U A69G C71U, the “yeast fitness (ln)” value was -0.295.

In the case of G1A C27U A43C C46U, the “yeast fitness (ln)” value is -0.131. Regarding G1A G6A A43C C66U A69G A70G C71U, the “yeast fitness (ln)” value was -0.245. As for G1A C27U A43C C66U A70G C71U, the “yeast fitness (ln)” value is -0.32. The figure for G1A G6A C27U A43C A69G A70G C71U is -0.33; for G1A A43C C46U C66U A70G C71U it is -0.192. With G1A C46U C66A, the “yeast fitness (ln)” value worked out at 0.0129. For G1A C46U C66U, the “yeast fitness (ln)” value was -0.118. As to G1A G6A A43C A69G A70U C71U, the “yeast fitness (ln)” value is -0.503. As to G1A C46U A69G A70U C71U, the “yeast fitness (ln)” value is -0.359. The figure for G1A C27U A43C C46U C71U is -0.0315; for G1A A69G C71U it is -0.0087. As to G1A A43C C66U, the “yeast fitness (ln)” value is -0.172. G1A C27U C66A A69G A70G C71U: the “yeast fitness (ln)” value was -0.325. For the variant G1A A43C C66A A70U C71U, the “yeast fitness (ln)” value is -0.321. For the variant G1A C27U C46U A69G, the “yeast fitness (ln)” value is -0.304.

As to G1A G6A A43C C46U C66U A69G A70U, the “yeast fitness (ln)” value is -0.479. G1A G6A A43C C46U C66U A69G A70G: the “yeast fitness (ln)” value is -0.184. For G1A C27U A43C C46U C66U A69G A70G, the “yeast fitness (ln)” value was -0.188. G1A C27U A43C C46U C66U A69G A70U: the “yeast fitness (ln)” value was -0.4. The figure for G1A C27U A43C C66A A70G C71U is -0.35.

For the variant G1A C27U C46U A69G A70U C71U, the “yeast fitness (ln)” value was -0.301. G1A C27U C46U A70G: the “yeast fitness (ln)” value is -0.175. The figure for G1A C27U C46U A70U is -0.088; for G1A C27U C46U C66U C71U it is -0.454; for G1A C27U C46U it is -0.0938. On to G1A C27U A43C A69G A70U C71U, for which the “yeast fitness (ln)” value was -0.406. Take G1A C66A A70G C71U: the “yeast fitness (ln)” value was -0.0638. In the case of G1A A70U C71U, the “yeast fitness (ln)” value is -0.0607.
